Assays:
[1] = (§1) Cytotoxicity against MDCK cells assessed as reduction in cell viability after 3 days by MTS assay; assay type: cell-based, Canis lupus familiaris; details: dog, MDCK cells
[2] = tested on: H3N2 subtype; test: Antiviral activity against Influenza A virus A/HK/7/87(H3N2) infected in MDCK cells after 3 days by MTS assay; assay type: functional, organism-based; details: A/Hong Kong/7/1987(H3N2), 72 h
In short: (§2)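 Semi-confluent MDCK cells were infected at an MOI of 0.0004 PFU/cell in Ultra-MDCK infection medium with 2 μg/mL TPCK-trypsin, together with compounds. After 3 days at 35 °C, CPE was scored by microscopy and confirmed by MTS formazan viability. EC50 is the concentration giving 50% inhibition of virus-induced CPE. Values are means of two to five independent tests.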

[3] = tested on: Influenza B virus; test: Antiviral activity against Influenza B virus B/HK/05/72 infected in MDCK cells assessed as reduction in virus-induced cytopathic effect after 3 days by microscopic method; assay type: functional, organism-based; details: B/Hong Kong/05/1972, MDCK, 72 h; in short: as §2
[4] = tested on: Influenza A virus; test: Antiviral activity against Influenza A virus A/PR/8/34(H1N1) infected in MDCK cells after 3 days by MTS assay; assay type: functional, organism-based, A/Puerto Rico/8/1934(H1N1); details: Influenza A virus, A/Puerto Rico/8/1934(H1N1), MDCK, 72 h; in short: as §2
[5] = Cytotoxicity against MDCK cells assessed as alteration in cell morphology after 3 days by microscopic method; assay type: cell-based, Canis lupus familiaris; details: dog
In short: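 Mock-infected MDCK cells were treated with compounds in parallel with the antiviral assay, 3 days at 35 °C. MCC is the concentration causing minimal change in cell morphology by microscopy. CC50 is the 50% cytotoxic concentration by MTS formazan viability assay.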

[6] = tested on: Influenza B virus; test: Antiviral activity against Influenza B virus B/HK/05/72 infected in MDCK cells after 3 days by MTS assay; assay type: functional, organism-based; details: B/Hong Kong/05/1972, MDCK, 72 h; in short: as §2
[7] = tested on: Influenza A virus; test: Antiviral activity against Influenza A virus A/Virginia/ATCC3/2009(H1N1pdm) infected in MDCK cells assessed as reduction in virus-induced cytopathic effect after 3 days by microscopic method; assay type: functional, organism-based, Influenza A virus (A/Virginia/03/2009(H1N1)); details: 72 h; in short: as §2
[8] = tested on: Influenza A virus; test: Antiviral activity against Influenza A virus A/PR/8/34(H1N1) infected in MDCK cells assessed as reduction in virus-induced cytopathic effect after 3 days by microscopic method; assay type: functional, organism-based, A/Puerto Rico/8/1934(H1N1); details: Influenza A virus, A/Puerto Rico/8/1934(H1N1), MDCK, 72 h; in short: as §2
[9] = tested on: Influenza A virus; test: Antiviral activity against Influenza A virus A/PR/8/34(H1N1) GFP-fused pseudotyped lentiviral particle expressing H1-HA/N1-NA infected in MDCK cells assessed as inhibition of pseudoparticle entry at 2 uM after 3 days by flow cytometry relative to control; assay type: functional; details: A/Puerto Rico/8/1934(H1N1), 72 h
In short: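 MDCK cells were seeded at 7500/well and one day later were exposed to compounds plus GFP lentiviral pseudoparticles bearing A/PR/8/34 H1-HA and N1-NA, with HA0 activated by trypsin. After 3 days the cells were trypsinized, fixed in paraformaldehyde and analysed for GFP by flow cytometry. Entry inhibition was taken as the reduction in GFP signal. Data are the mean ± SEM of four independent experiments.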

[10] = tested on: H3N2 subtype; test: Antiviral activity against Influenza A virus A/HK/7/87(H3N2) infected in MDCK cells assessed as reduction in virus-induced cytopathic effect after 3 days by microscopic method; assay type: functional, organism-based; details: A/Hong Kong/7/1987(H3N2), 72 h; in short: as §2
[11] = tested on: Influenza A virus; test: Antiviral activity against Influenza A virus A/Virginia/ATCC3/2009(H1N1pdm) infected in MDCK cells after 3 days by MTS assay; assay type: functional, organism-based, Influenza A virus (A/Virginia/03/2009(H1N1)); details: 72 h; in short: as §2
[12] = tested on: MDCK; test: as §1; assay type: cell-based, Canis lupus familiaris; details: dog, mdck, 72 h
[13] = tested on: Human coronavirus 229E; test: Antiviral activity against Human coronavirus 229E infected in HEL299 cells assessed as reduction in virus induced cytopathic effect after 5 days by microscopic method; assay type: functional, organism-based; details: HEL 299, 120 h
In short: (§3)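 Confluent HEL 299 cells in medium with 2% FCS were exposed to HCoV-229E (100 CCID50/well) together with compounds and held for 5 days at 35 °C. EC50 (CPE reduction) and MCC (minimal morphology change) were determined by microscopy. SI is MCC/EC50.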

[14] = Selectivity index, ratio of MCC for HEL299 cells to EC50 for Human coronavirus 229E infected in HEL299 cells; assay type: toxicity, cell-based; details: read-out: Selectivity Index; in short: as §3
[15] = Cytotoxicity against HEL299 cells assessed as changes in cell morphology after 5 days by microscopic method; assay type: cell-based, HEL 299; details: human; in short: as §3
[16] = tested on: Influenza B virus; test: Antiviral activity against Influenza B virus B/Ned/537/05 infected in MDCK cells assessed as reduction in virus-induced cytopathic effect after 3 days by microscopic method; assay type: functional, organism-based; details: B/Ned/537/05, MDCK, 72 h
In short: (§4)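 Semi-confluent MDCK cells were infected at an MOI of 0.0004 PFU/cell in Ultra-MDCK infection medium with 2 μg/mL TPCK-trypsin, together with compounds. After 3 days at 35 °C, CPE was scored by microscopy and confirmed by MTS formazan viability. Values are means of two to five independent tests.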

[17] = tested on: Human coronavirus 229E; test: Antiviral activity against Human coronavirus 229E infected in human A549 cells assessed as reduction in virus RNA level after 3 days by qRT-PCR method; assay type: functional; details: A549, 72 h
In short: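 Confluent A549 cells were infected with HCoV-229E in 2% FCS medium with compounds present. The inoculum was removed at 1 h and compounds were kept on at 35 °C. Supernatants were harvested at day 3, lysed at 75 °C for 10 min, and viral genome copies counted by one-step qRT-PCR.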

[18] = Cytotoxicity against human A549 cells assessed as changes in cell morphology after 3 days by microscopic method; assay type: cell-based
In short: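 Mock-infected A549 cells were incubated with compounds for 3 days. MCC is the concentration causing minimal change in cell morphology by microscopy.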

[19] = tested on: Influenza B virus; test: Antiviral activity against Influenza B virus B/Ned/537/05 infected in MDCK cells after 3 days by MTS assay; assay type: functional, organism-based; details: B/Ned/537/05, MDCK, 72 h; in short: as §4
[20] = Selectivity index, ratio of MCC for MDCK cells to EC50 for Influenza B virus B/Ned/537/05 infected in MDCK cells assessed as reduction in virus-induced cytopathic effect by microscopic method; assay type: toxicity, cell-based; details: dog, read-out: Selectivity Index
In short: (§5)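 Selectivity index is MCC divided by EC50. MCC comes from microscopy of mock-infected MDCK cells. EC50 comes from microscopic scoring of virus-induced CPE in MDCK cells infected at an MOI of 0.0004 PFU/cell with TPCK-trypsin. Both readings were taken after 3 days at 35 °C.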

[21] = Selectivity index, ratio of MCC for MDCK cells to EC50 for Influenza A virus A/PR/8/34(H1N1) infected in MDCK cells assessed as reduction in virus-induced cytopathic effect by microscopic method; assay type: toxicity, cell-based; details: dog, read-out: Selectivity Index; in short: as §5
[22] = Selectivity index, ratio of MCC for MDCK cells to EC50 for Influenza B virus B/HK/05/72 infected in MDCK cells assessed as reduction in virus-induced cytopathic effect by microscopic method; assay type: toxicity, cell-based; details: dog, read-out: Selectivity Index; in short: as §5
[23] = Selectivity index, ratio of MCC for MDCK cells to EC50 for Influenza A virus A/HK/7/87(H3N2) infected in MDCK cells assessed as reduction in virus-induced cytopathic effect by microscopic method; assay type: toxicity, cell-based; details: dog, read-out: Selectivity Index; in short: as §5
[24] = Selectivity index, ratio of MCC for MDCK cells to EC50 for Influenza A virus A/Virginia/ATCC3/2009(H1N1pdm) infected in MDCK cells assessed as reduction in virus-induced cytopathic effect by microscopic method; assay type: toxicity, cell-based; details: dog, read-out: Selectivity Index; in short: as §5

SMILES | EC50 [2] [µM] | EC50 [4] [µM] | MCC at 72 h [5] [µM] | EC50 [7] [µM] | EC50 [8] [µM] | EC50 [10] [µM] | EC50 [11] [µM] | CC50 [12] [µM] | EC50 [13] [µM] | selectivity ratio [14] | MCC at 120 h [15] [µM] | EC50 [16] [µM] | EC90 [17] [µM] | EC99 [17] [µM] | MCC at 72 h [18] [µM] | EC50 [19] [µM] | other results
CCCCCCCCO[C@@H]1[C@@H](OCCCCCCCC)[C@@H](OC)O[C@H](COCCOCCOCCOCCOCc2cn([C@H]3C(=O)N[C@@H]4Cc5ccc(c(Cl)c5)Oc5cc6cc(c5O)Oc5ccc(cc5Cl)[C@@H](O[C@@H]5O[C@H](CO)[C@@H](O)[C@H](O)[C@H]5NC(C)=O)[C@H]5NC(=O)[C@H](NC(O)[C@@H]6NC(=O)[C@@H](NC4=O)c4cc(O)cc(c4)Oc4cc3ccc4O)c3ccc(O)c(c3)-c3c(O)cc(O)cc3[C@H](C(=O)O)NC5=O)nn2)[C@H]1OCc1ccc(OC)cc1 (stereo partly specified) | 1.2 | 1.2 | 20 | 1.4 | 0.8 | 1.8 | < 0.8 |  |  |  |  |  |  |  |  |  | CC50 at 72 h [1]: 11 µM; EC50 [3]: > 100 µM; EC50 [6]: > 100 µM; inhibition at 2 µM [9]: 54%
CC(=O)N[C@H]1[C@H](O[C@@H]2c3ccc(c(Cl)c3)Oc3cc4cc(c3O)Oc3ccc(cc3Cl)C[C@H]3NC(=O)[C@H](NS(=O)(=O)c5ccc(C)cc5)c5ccc(O)c(c5)Oc5cc(O)cc(c5)[C@H](NC3=O)C(=O)N[C@H]4C(O)N[C@H]3C(=O)N[C@H]2C(=O)N[C@@H](C(=O)O)c2cc(O)cc(O)c2-c2cc3ccc2O)O[C@H](CO)[C@@H](O)[C@@H]1O (stereo partly specified) | 19 | 11 | 100 | 30 | 9 | 41 | 32 | > 100 | 5.2 | 19 | ≥ 100 | 11 | 4.9 | 10 | > 50 | 12 | 
CCCCCCS(=O)(=O)N[C@H]1C(=O)N[C@@H]2Cc3ccc(c(Cl)c3)Oc3cc4cc(c3O)Oc3ccc(cc3Cl)[C@@H](O[C@@H]3O[C@H](CO)[C@@H](O)[C@H](O)[C@H]3NC(C)=O)[C@H]3NC(=O)[C@H](NC(O)[C@@H]4NC(=O)[C@@H](NC2=O)c2cc(O)cc(c2)Oc2cc1ccc2O)c1ccc(O)c(c1)-c1c(O)cc(O)cc1[C@H](C(=O)O)NC3=O (stereo partly specified) | 8.9 | 9.6 | 100 | 8.9 | 8.6 | 8.3 | 9.1 | 54 | 1.5 | 11 | 20 | 8.9 |  |  |  | 10.3 | 
CCCCCCCCCCCCS(=O)(=O)N[C@H]1C(=O)N[C@@H]2Cc3ccc(c(Cl)c3)Oc3cc4cc(c3O)Oc3ccc(cc3Cl)[C@@H](O[C@@H]3O[C@H](CO)[C@@H](O)[C@H](O)[C@H]3NC(C)=O)[C@H]3NC(=O)[C@H](NC(O)[C@@H]4NC(=O)[C@@H](NC2=O)c2cc(O)cc(c2)Oc2cc1ccc2O)c1ccc(O)c(c1)-c1c(O)cc(O)cc1[C@H](C(=O)O)NC3=O (stereo partly specified) | < 0.8 | 0.8 | 4 | > 100 | 0.4 | < 0.8 | 1.6 | 4.5 | 1.8 | 13 | 20 | < 0.8 | 2.8 | 4.7 | 50 | < 0.8 | 
CCCCSC1=C(SCCCC)C(=O)N(CCOCCOCCOCCOCc2cn(C3C(=O)N[C@@H]4Cc5ccc(c(Cl)c5)Oc5cc6cc(c5O)Oc5ccc(cc5Cl)[C@@H](O[C@@H]5O[C@H](CO)[C@@H](O)[C@H](O)[C@H]5NC(C)=O)[C@H]5NC(=O)[C@H](NC(O)[C@@H]6NC(=O)[C@@H](NC4=O)c4cc(O)cc(c4)Oc4cc3ccc4O)c3ccc(O)c(c3)-c3c(O)cc(O)cc3[C@H](C(=O)O)NC5=O)nn2)C1=O (stereo partly specified) | 6 | 5.8 | 100 | 9.5 | 4.8 | 5.3 | 8.6 | > 100 | 8.9 |  | ≥ 100 | 5.5 | 8.6 | 29 | > 50 | 4.9 | selectivity ratio [20]: 16; selectivity ratio [21]: 16; selectivity ratio [22]: 16; selectivity ratio [23]: 16; selectivity ratio [24]: 16

Source: ChEMBL document CHEMBL4270630
